Format: in vivo, human
Outline: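 Tablets co-formulated with SNAC, 3 mg on Days 1–5 then 7 mg on Days 6–10. Reference arm: ≥6 h overnight fast, 8 am dose, 30-min post-dose fast. Other arms: ~760 kcal meal, then 2/4/6 h fast, 8 pm dose, 30-min or overnight post-dose fast. Plasma sampled 10 min–24 h after 10th dose and measured by validated LC-MS/MS. AUC0–24h by linear trapezoidal method; log values back-transformed to geometric-mean ratios with 95% CI.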

[1] = 2 h–30 min, 4 h–30 min and 6 h–30 min arms vs night–30 min, p < 0.0001

Structure (SMILES): CC[C@H](C)[C@H](NC(=O)[C@H](Cc1ccccc1)NC(=O)[C@H](CCC(=O)O)NC(=O)[C@H](CCCCNC(=O)COCCOCCNC(=O)COCCOCCNC(=O)CC[C@H](NC(=O)CCCCCCCCCCCCCCCCC(=O)O)C(=O)O)NC(=O)[C@H](C)NC(=O)[C@H](C)NC(=O)[C@H](CCC(N)=O)NC(=O)CNC(=O)[C@H](CCC(=O)O)NC(=O)[C@H](CC(C)C)NC(=O)[C@H](Cc1ccc(O)cc1)NC(=O)[C@H](CO)NC(=O)[C@H](CO)NC(=O)[C@@H](NC(=O)[C@H](CC(=O)O)NC(=O)[C@H](CO)NC(=O)[C@@H](NC(=O)[C@H](Cc1ccccc1)NC(=O)[C@@H](NC(=O)CNC(=O)[C@H](CCC(=O)O)NC(=O)C(C)(C)NC(=O)[C@@H](N)Cc1cnc[nH]1)[C@@H](C)O)[C@@H](C)O)C(C)C)C(=O)N[C@@H](C)C(=O)N[C@@H](Cc1c[nH]c2ccccc12)C(=O)N[C@@H](CC(C)C)C(=O)N[C@H](C(=O)N[C@@H](CCCNC(=N)N)C(=O)NCC(=O)N[C@@H](CCCNC(=N)N)C(=O)NCC(=O)O)C(C)C [oral semaglutide, semaglutide]
- AUC0–24h Day 10 estimated treatment ratio range [1]: 0.12–0.43
- Cmax Day 10 estimated treatment ratio range [1]: 0.12–0.44
- reduction of exposure to semaglutide compared with reference arm (night–30 min) (all alternative treatment arms, even 6 h–30 min): more than 50%
- median Tmax on Day 10, range across treatment arms (all five treatment arms): 48 to 60 min

Source: article PMC10023024 (Clinical Pharmacokinetics, 2023)
